{"data": "Results gathered from unrelated publications", "SIRT2": "NAD-dependent protein deacetylase sirtuin-2 (SIRT2, Homo sapiens, UniProt Q8IXJ6)", "AMY2": "Pancreatic alpha-amylase (AMY2, Sus scrofa, UniProt P00690)", "SLC22A8": "Organic anion transporter 3 (SLC22A8, Homo sapiens, UniProt Q8TCC7)", "RORC": "Nuclear receptor ROR-gamma (RORC, Homo sapiens, UniProt P51449)", "Maoa": "Amine oxidase [flavin-containing] A (Maoa, Rattus norvegicus, UniProt P21396)", "CDC7": "Cell division cycle 7-related protein kinase (CDC7, Homo sapiens, UniProt O00311)", "Genome polyprotein protease": "Genome polyprotein, protease (Hepatitis C virus genotype 1b, UniProt Q9WMX2)", "note": "Each line is one published result; the experiments were not run side by side."}
{"Structure (SMILES)": "CCCCCCCCCCCCNC(=S)NCCCC[C@H](NS(C)(=O)=O)C(=O)N[C@H](C)C(=O)N[C@@H](CCCNC(=N)N)C(=O)N1CCOCC1", "target": "SIRT2", "assay": "enzyme activity, inhibitor", "IC50 [nM]": 90}
{"Structure (SMILES)": "O=C(O)CNC(=O)C(=O)O", "target": "Lysine-specific demethylase 4D (KDM4D, Homo sapiens, UniProt Q6B0I6)", "assay": "enzyme activity, inhibitor, AlphaScreen", "IC50 [nM]": 34000}
{"Structure (SMILES)": "O=C1Nc2ccc([N+](=O)[O-])cc2/C1=N/NS(=O)(=O)c1ccc(Cl)cc1", "target": "AMY2", "assay": "enzyme activity, inhibitor", "IC50 [nM]": 4100}
{"Structure (SMILES)": "CCCCCCCCCCCCNC(=S)NCCCC[C@H](NC(=O)OCc1ccccc1)C(=O)N[C@@H](Cc1c[nH]c2ccccc12)C(=O)N[C@@H](CCNC(=N)N)C(N)=O", "target": "SIRT2", "assay": "enzyme activity, inhibitor", "IC50 [nM]": 160}
{"Structure (SMILES)": "CCn1c(-c2nc3cc(C(=O)N4CCC[C@@H](N)C4)cc(OC)c3n2C)cc2cccnc21", "target": "Muscarinic acetylcholine receptor M2 (CHRM2, Homo sapiens, UniProt P08172)", "assay": "calcium signal, antagonist, fluorescence", "IC50 [nM]": "> 15800"}
{"Structure (SMILES)": "CCS(=O)(=O)N1CC(CC#N)(n2cc(-c3ncnc4[nH]ccc34)cn2)C1", "target": "SLC22A8", "assay": "transporter uptake, inhibitor, radiometric", "IC50 [nM]": 8400}
{"Structure (SMILES)": "CCCCCCCCCCCCNC(=S)NCCCC[C@H](NC(=O)OCc1ccccc1)C(=O)N[C@@H](Cc1c[nH]c2ccccc12)C(=O)N[C@@H](CCCCN)C(N)=O", "target": "SIRT2", "assay": "enzyme activity, inhibitor", "IC50 [nM]": 220}
{"Structure (SMILES)": "O=C(Cc1cccs1)N[C@@H]1C(=O)N2C(C(=O)[O-])=C(C[n+]3ccccc3)CS[C@H]12", "target": "Chymotrypsinogen A (Bos taurus, UniProt P00766)", "assay": "enzyme activity, inhibitor, fluorescence", "IC50 [nM]": 6000}
{"Structure (SMILES)": "COc1c(Cl)cccc1COc1ccc2c(c1)N(S(=O)(=O)c1cccc(C(F)(F)F)c1)CC2", "target": "RORC", "assay": "ligand displacement, radioligand", "IC50 [nM]": 440}
{"Structure (SMILES)": "CC(=NN=C1CS(=O)(=O)N(C)c2ccccc21)c1sccc1Cl", "target": "Maoa", "assay": "enzyme activity, inhibitor, fluorescence", "IC50 [nM]": 1040}
{"Structure (SMILES)": "O=S(=O)(c1cccc(C(F)(F)F)n1)N1CCc2ccc(OCc3c(F)cccc3Cl)cc21", "target": "RORC", "assay": "ligand displacement, radioligand", "IC50 [nM]": 250}
{"Structure (SMILES)": "CC(C)[C@H](N)c1nc2cc(-c3cn[nH]n3)sc2c(=O)[nH]1", "target": "CDC7", "assay": "enzyme activity, inhibitor", "IC50 [nM]": 3630}
{"Structure (SMILES)": "COc1ccc2cc(C=NN=C3CS(=O)(=O)N(C)c4ccccc43)c(Cl)nc2c1", "target": "Maoa", "assay": "enzyme activity, inhibitor, fluorescence", "IC50 [nM]": 3430}
{"Structure (SMILES)": "O=S(=O)(c1ccnc(C(F)(F)F)c1)N1CCc2ccc(OCc3c(F)cccc3Cl)cc21", "target": "RORC", "assay": "ligand displacement, radioligand", "IC50 [nM]": 230}
{"Structure (SMILES)": "CCCCCCCC/C=C\\CCCCCCCC(=O)Oc1ccc2ccc(=O)oc2c1", "target": "DNA polymerase I, thermostable (polA, Thermus aquaticus, UniProt P19821)", "assay": "enzyme activity, inhibitor", "IC50 [nM]": "> 200000"}
{"Structure (SMILES)": "Cc1cccc(C)c1COc1ccc2c(c1)N(S(=O)(=O)c1cccc(C(F)(F)F)c1)CC2", "target": "RORC", "assay": "ligand displacement, radioligand", "IC50 [nM]": 230}
{"Structure (SMILES)": "Cc1cnc(-c2ccc(-c3ccc(NC(=O)Nc4c(F)cc(F)cc4F)cc3F)c3c2C(=O)NC3)[nH]1", "target": "Tyrosine-protein kinase Fer (FER, Homo sapiens, UniProt P16591)", "assay": "enzyme activity, inhibitor", "IC50 [nM]": 14.8}
{"Structure (SMILES)": "COc1ccc(S(=O)(=O)N/N=C2\\C(=O)Nc3ccccc32)cc1", "target": "AMY2", "assay": "enzyme activity, inhibitor", "IC50 [nM]": 11600}
{"Structure (SMILES)": "CCCCCCCCCCCCCC(=S)NCCCC[C@H](NC(=O)OCc1ccccc1)C(=O)N[C@@H](Cc1c[nH]c2ccccc12)C(=O)NC(C)C", "target": "SIRT2", "assay": "enzyme activity, inhibitor", "IC50 [nM]": 1200}
{"Structure (SMILES)": "CCNC(=O)[C@H](CCCNC(=N)CF)NC(=O)c1ccccc1", "target": "Protein-arginine deiminase type-3 (PADI3, Homo sapiens, UniProt Q9ULW8)", "assay": "enzyme activity, inhibitor", "IC50 [nM]": 157000}
{"Structure (SMILES)": "O=S(=O)(c1cc(C(F)(F)F)ccn1)N1CCc2ccc(OCc3c(F)cccc3Cl)cc21", "target": "RORC", "assay": "ligand displacement, radioligand", "IC50 [nM]": 180}
{"Structure (SMILES)": "O=C1OC[C@H]2OC(O)[C@H](O)[C@@H](O)[C@@H]2OC(=O)c2cc(O)c(O)c(O)c2-c2c(O)c(O)c3oc(=O)c4c(c(O)c(O)c5oc(=O)c2c3c54)-c2c1cc(O)c(O)c2O (mixture of isomers)", "target": "Genome polyprotein protease", "assay": "enzyme activity, inhibitor, fluorescence", "IC50 [nM]": "< 100"}
{"Structure (SMILES)": "CC(C)[C@H](N)c1nc2cc(-c3ccnc(Cl)c3)sc2c(=O)[nH]1", "target": "CDC7", "assay": "enzyme activity, inhibitor", "IC50 [nM]": 2200}
{"Structure (SMILES)": "CN1CCN(c2ccc(Nc3ncc4cc(C#N)c(=O)n(C5CCCC5)c4n3)cc2)CC1", "target": "Ribosomal protein S6 kinase alpha-1 (RPS6KA1, Homo sapiens, UniProt Q15418)", "assay": "enzyme activity, inhibitor", "IC50 [nM]": 473}
{"Structure (SMILES)": "Cc1ccc(S(=O)(=O)Nc2ccccc2C(=O)Nc2nc(-c3cc(Cl)ccc3Cl)cs2)cc1", "target": "Genome polyprotein protease", "assay": "enzyme activity, inhibitor, FRET", "IC50 [nM]": 1200}
{"Structure (SMILES)": "OC[C@@H]1[C@@H](O)[C@H](O)[C@@H](O)[C@@H]2O[C@H]12", "target": "Beta-glucosidase (GBA2, Homo sapiens, UniProt Q9HCG7)", "assay": "enzyme activity, inhibitor", "setting": "pH 5, lysate", "IC50 [nM]": 26700}
{"Structure (SMILES)": "CCCCCCCCCCCCNC(=S)NCCCC[C@H](NC(=O)OCc1ccccc1)C(=O)N[C@@H](Cc1c[nH]c2ccccc12)C(=O)N[C@@H](CCC(=O)O)C(N)=O", "target": "SIRT2", "assay": "enzyme activity, inhibitor", "IC50 [nM]": 100}
{"Structure (SMILES)": "COc1cc(N2CCN(C)CC2)ccc1Nc1ncc2c(n1)N(C)c1ccccc1C(=O)N2", "target": "Serine/threonine-protein kinase DCLK1 (DCLK1, Homo sapiens, UniProt O15075)", "assay": "enzyme activity, inhibitor, mobility shift", "IC50 [nM]": "> 1000"}
{"Structure (SMILES)": "O=C1Nc2ccccc2/C1=N/NS(=O)(=O)c1ccc(Cl)cc1", "target": "AMY2", "assay": "enzyme activity, inhibitor", "IC50 [nM]": 3700}
{"Structure (SMILES)": "CCCN1CCN(c2ccc(-c3cncc(Cl)c3N3CCC4(CCNC4=O)CC3)cc2)CC1", "target": "Cyclin-dependent kinase 19, with cyclin C (CDK19, Homo sapiens, UniProt Q9BWU1)", "assay": "ligand displacement", "IC50 [nM]": 7}
{"Structure (SMILES)": "O=S(=O)(c1cccc(C(F)(F)F)c1)N1c2cc(OCc3c(Cl)cncc3Cl)ccc2CC1C(F)(F)F (stereo not drawn)", "target": "RORC", "assay": "ligand displacement, radioligand", "IC50 [nM]": 150}
{"Structure (SMILES)": "C=C(CC)C(=O)c1ccc(OCC(=O)O)c(Cl)c1Cl", "target": "SLC22A8", "assay": "transporter uptake, inhibitor", "IC50 [nM]": 662}
{"Structure (SMILES)": "COc1ccccc1COc1ccc2c(c1)N(S(=O)(=O)c1cccc(C(F)(F)F)c1)CC2", "target": "RORC", "assay": "ligand displacement, radioligand", "IC50 [nM]": 200}
{"Structure (SMILES)": "CNC(=O)c1cc2c(Oc3ccc(NC(=O)C4(C(=O)Nc5ccc(F)cc5)CC4)cc3)ccnc2cc1OC", "target": "Tyrosine-protein kinase FRK (FRK, Homo sapiens, UniProt P42685)", "assay": "enzyme activity, inhibitor, radiometric", "IC50 [nM]": 13}
{"Structure (SMILES)": "O=S(=O)(c1cccc(C(F)(F)F)c1)N1CCc2ccc(OCc3c(F)cccc3Cl)cc21", "target": "RORC", "assay": "ligand displacement, radioligand", "IC50 [nM]": 120}
{"Structure (SMILES)": "CC(=O)Oc1ccccc1C(=O)Nc1ncc([N+](=O)[O-])s1", "target": "SLC22A8", "assay": "transporter uptake, inhibitor", "IC50 [nM]": 154}
